Published values collected from several papers.
Lines come from different studies, so protocols differ.
Oprk1: Kappa-type opioid receptor (Oprk1, Mus musculus, UniProt P33534)
BCHE: Cholinesterase (BCHE, Homo sapiens, UniProt P06276)

`CC(C)[C@H](CN1CCc2ccccc2C1)NC(=O)c1cccc(-c2cccc(O)c2)c1` gave an inhibition of 81% (Oprk1; ligand displacement, radioligand; 10 µM).
`CN1CCC[C@H]1c1cccnc1` has an inhibition of 8.2% (Sodium-dependent noradrenaline transporter (SLC6A2, Homo sapiens, UniProt P23975); ligand displacement; 50 µM).
The inhibition of `COc1cc(/C=C/C(=O)O)ccc1OCc1cn(CC(=O)Nc2ccc(Cl)cc2Cl)nn1` is reported as 58.2% (BCHE; enzyme activity, inhibitor, Ellman; 40 µM).
`CC(C)[C@H](CN1CCc2ccccc2C1)NC(=O)Cc1c[nH]c2ccccc12` has an inhibition of 90% (Oprk1; ligand displacement, radioligand; 10 µM).
With `COc1cc(/C=C/C(=O)O)ccc1OCc1cn(CC(=O)Nc2cccc(Cl)c2)nn1` the inhibition was 15.3% (BCHE; enzyme activity, inhibitor, Ellman; 40 µM).
For `[2H]c1c([2H])c([C@]2([2H])CCCN2C(=O)C(C)(C)Oc2ccc3cn[nH]c3c2)c([2H])c([2H])c1C([2H])([2H])[2H]`, the remaining binding was 100% (MAP kinase-interacting serine/threonine-protein kinase 2 (MKNK2, Homo sapiens, UniProt Q9HBH9); binding, competition with immobilised ligand; 1 µM).
The inhibition of `c1cncc([C@@H]2CCCN2)c1` is reported as -2.02% (Muscarinic acetylcholine receptor M5 (CHRM5, Homo sapiens, UniProt P08912); ligand displacement; 50 µM).
`CC(C)CC(=O)OC[C@H]1O[C@@](C#N)(c2ccc3c(N)ncnn23)[C@H](O)[C@@H]1O` has an inhibition of -5% (Neuronal acetylcholine receptor; alpha3/beta4 (Homo sapiens, UniProt P30926+P32297); cell-free assay; 20 µM).
